ChEMBL document CHEMBL4376874, “Discovery of Potent and Selective Epidermal Growth Factor Receptor (EGFR) Bifunctional Small-Molecule Degraders” (J Med Chem, 2020)
Active and inactive are the calls of the source. No cut-off for these calls is given here.

How the values were obtained:
[1] = tested on: Protein cereblon/Epidermal growth factor receptor (Homo sapiens), P00533+Q96SW2 [UNDEFINED MUTATION]; experiment: Protac activity at CRBN/EGFR exon 19 deletion mutant in human HCC827 cells assessed as induction of EGFR degradation at up to 1 uM treated 8 hrs post serum starvation measured after 16 hrs by Western blot analysis; format: cell-based
[2] = tested on: Epidermal growth factor receptor (Homo sapiens), P00533 [L858R]; experiment: Induction of EGFR L858R degradation in human H3255 cells assessed as reduction in ATK phosphorylation up to 100 nM treated 8 hrs post serum starvation measured after 16 hrs by Western blot analysis; format: cell-based
[3] = tested on: Epidermal growth factor receptor (Homo sapiens), P00533 [UNDEFINED MUTATION]; experiment: Induction of EGFR exon 19 deletion mutant degradation in human HCC827 cells up to 100 nM treated 8 hrs post serum starvation measured after 16 hrs by Western blot analysis; format: cell-based
[4] = biological target: Epidermal growth factor receptor (Homo sapiens, UniProt P00533, L858R); set-up: species or system Hofmanni bacterium
NCI-H3255 [5] = experiment: Antiproliferative activity against human H3255 cells measured after 3 days by CCK8 assay; format: functional, cell-based
Outline: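 H3255 cells seeded 4000/well the night before, then exposed to serial dilutions for 3 days. Growth read by Cell Counting Kit-8; three independent experiments. IC50 from nonlinear regression (log inhibitor vs response, variable slope).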

[6] = tested on: Epidermal growth factor receptor (Homo sapiens), P00533 [L858R]; experiment: Induction of EGFR L858R degradation in human H3255 cells up to 100 nM treated 8 hrs post serum starvation measured after 16 hrs by Western blot analysis; format: cell-based
[7] = tested on: Epidermal growth factor receptor (Homo sapiens), P00533 [L858R]; experiment: Induction of EGFR L858R degradation in human H3255 cells assessed as reduction in EGFR autophosphorylation up to 100 nM treated 8 hrs post serum starvation measured after 16 hrs by Western blot analysis; format: cell-based
[8] = tested on: Epidermal growth factor receptor (Homo sapiens), P00533 [UNDEFINED MUTATION]; experiment: Induction of EGFR exon 19 deletion mutant degradation in human HCC827 cells assessed as reduction in EGFR autophosphorylation up to 100 nM treated 8 hrs post serum starvation measured after 16 hrs by Western blot analysis; format: cell-based
[9] = biological target: T1, Epidermal growth factor receptor (Homo sapiens, UniProt P00533); experiment: Binding affinity to human wild-type partial length EGFR (R669 to V1011 residues) expressed in bacterial expression system by kinomescan assay
[10] = tested on: Epidermal growth factor receptor (Homo sapiens), P00533 [UNDEFINED MUTATION]; experiment: Induction of EGFR exon 19 deletion mutant degradation in human HCC827 cells assessed as reduction in AKT phosphorylation up to 100 nM treated 8 hrs post serum starvation measured after 16 hrs by Western blot analysis; format: cell-based
[11] = Toxicity in Swiss albino mouse assessed as clinical changes at 50 mg/kg, ip; format: organism-based; conditions: in vivo
[12] = biological target: von Hippel-Lindau disease tumor suppressor/Epidermal growth factor receptor (Homo sapiens, UniProt P00533+P40337, L858R)
HCC827 [13] = experiment: Up regulation of HMGCS1 expression in human HCC827 cells at 100 nM measured after 16 hrs by LC-MS analysis; format: functional, cell-based
Outline: (§1)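 HCC-827 cells serum-starved 8 h, then treated at 100 nM for 16 h. Collected for label-free quantitative LC–MS proteomics; LFQ intensity compared between treated and control groups; three independent experiments.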

[14] = biological target: T1, Epidermal growth factor receptor; experiment: Induction of wild-type EGFR degradation in human OVCAR8 cells at up to 10 uM treated 8 hrs post serum starvation measured after 16 hrs by Western blot analysis; format: cell-based
HCC827 [15] = experiment: Up regulation of BIN1 expression in human HCC827 cells at 100 nM measured after 16 hrs by LC-MS analysis; format: functional, cell-based; outline: as §1
[16] = biological target: von Hippel-Lindau disease tumor suppressor/Epidermal growth factor receptor (Homo sapiens, UniProt P00533+P40337); experiment: Protac activity at VHL/EGFR exon 19 deletion mutant in human HCC827 cells assessed as induction of EGFR degradation treated 8 hrs post serum starvation measured after 16 hrs by Western blot analysis
[17] = Cmax in Swiss albino mouse at 50 mg/kg, ip measured after 24 hrs; format: ADME, organism-based; set-up: dose 50 mg/kg, route intraperitoneal; conditions: in vivo
[18] = Cmax in Swiss albino mouse at 50 mg/kg, ip measured after 8 hrs; format: ADME, organism-based; set-up: dose 50 mg/kg, route intraperitoneal; conditions: in vivo
HCC827 [19] = experiment: Up regulation of RRM2 expression in human HCC827 cells at 100 nM measured after 16 hrs by LC-MS analysis; format: functional, cell-based; outline: as §1
NCI-H3255 [20] = experiment: Effect on AKT level in human H3255 cells up to 10 uM treated 8 hrs post serum starvation measured after 16 hrs by Western blot analysis; format: ADME, cell-based; conditions: nci-h3255, 16 h
HCC827 [21] = experiment: Up regulation of DAD1 expression in human HCC827 cells at 100 nM measured after 16 hrs by LC-MS analysis; format: functional, cell-based; outline: as §1
HCC827 [22] = experiment: Effect on AKT level in human HCC827 cells up to 10 uM treated 8 hrs post serum starvation measured after 16 hrs by Western blot analysis; format: ADME, cell-based; conditions: hcc827, 16 h
HCC827 [23] = experiment: Down regulation of NGDN expression in human HCC827 cells at 100 nM measured after 16 hrs by LC-MS analysis; format: functional, cell-based; outline: as §1
HCC827 [24] = experiment: Up regulation of SEC61G expression in human HCC827 cells at 100 nM measured after 16 hrs by LC-MS analysis; format: functional, cell-based; outline: as §1
[25] = biological target: T1, Epidermal growth factor receptor; experiment: Induction of wild-type EGFR degradation in human H1299 cells at up to 10 uM treated 8 hrs post serum starvation measured after 16 hrs by Western blot analysis; format: cell-based
HCC827 [26] = experiment: Down regulation of TXNIP expression in human HCC827 cells at 100 nM measured after 16 hrs by LC-MS analysis; format: functional, cell-based; outline: as §1
[27] = tested on: von Hippel-Lindau disease tumor suppressor/Epidermal growth factor receptor (Homo sapiens), P00533+P40337 [L858R]; experiment: Protac activity at VHL/EGFR L858R mutant in human H3255 cells assessed as reduction in AKT phosphorylation up to 10 uM treated 8 hrs post serum starvation measured after 16 hrs by Western blot analysis; format: cell-based
[28] = tested on: von Hippel-Lindau disease tumor suppressor/Epidermal growth factor receptor (Homo sapiens), P00533+P40337 [L858R]; experiment: Protac activity at VHL/EGFR L858R mutant in human H3255 cells assessed as induction of EGFR degradation up to 500 nM treated 8 hrs post serum starvation measured after 16 hrs by Western blot analysis; format: cell-based
Outline: (§2)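 Cultured to 80% confluence in RPMI/1640 with 20% FBS at 37 °C and 5% CO2, then switched to serum-free medium for 8 h. Degraders were added over a concentration range up to 10 μM for 16 h, with gefitinib at 1 μM as reference. Lysates in Laemmli buffer were immunoblotted for EGFR, p-EGFR and p-AKT. DC50 came from band quantification by nonlinear regression (variable slope).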

[29] = tested on: von Hippel-Lindau disease tumor suppressor/Epidermal growth factor receptor (Homo sapiens), P00533+P40337 [UNDEFINED MUTATION]; experiment: Protac activity at VHL/EGFR exon 19 deletion mutant in human HCC827 cells assessed as reduction in AKT phosphorylation up to 10 uM treated 8 hrs post serum starvation measured after 16 hrs by Western blot analysis; format: cell-based
[30] = tested on: von Hippel-Lindau disease tumor suppressor/Epidermal growth factor receptor (Homo sapiens), P00533+P40337 [UNDEFINED MUTATION]; experiment: Protac activity at VHL/EGFR exon 19 deletion mutant in human HCC827 cells assessed as induction of EGFR degradation up to 500 nM treated 8 hrs post serum starvation measured after 16 hrs by Western blot analysis; format: cell-based
[31] = tested on: von Hippel-Lindau disease tumor suppressor/Epidermal growth factor receptor (Homo sapiens), P00533+P40337 [L858R]; experiment: Protac activity at VHL/EGFR L858R mutant in human H3255 cells assessed as induction of EGFR degradation at 1 to 10 uM treated 8 hrs post serum starvation measured after 16 hrs by Western blot analysis; format: cell-based; outline: as §2
[32] = tested on: von Hippel-Lindau disease tumor suppressor/Epidermal growth factor receptor (Homo sapiens), P00533+P40337 [UNDEFINED MUTATION]; experiment: Protac activity at VHL/EGFR exon 19 deletion mutant in human HCC827 cells assessed as reduction in EGFR autophosphorylation up to 10 uM treated 8 hrs post serum starvation measured after 16 hrs by Western blot analysis; format: cell-based
[33] = tested on: von Hippel-Lindau disease tumor suppressor/Epidermal growth factor receptor (Homo sapiens), P00533+P40337 [L858R]; experiment: Protac activity at VHL/EGFR L858R mutant in human H3255 cells assessed as reduction in EGFR autophosphorylation up to 10 uM treated 8 hrs post serum starvation measured after 16 hrs by Western blot analysis; format: cell-based
[34] = tested on: von Hippel-Lindau disease tumor suppressor/Epidermal growth factor receptor (Homo sapiens), P00533+P40337 [UNDEFINED MUTATION]; experiment: Protac activity at VHL/EGFR exon 19 deletion mutant in human HCC827 cells assessed as induction of EGFR degradation at 1 to 10 uM treated 8 hrs post serum starvation measured after 16 hrs by Western blot analysis; format: cell-based; outline: as §2
[35] = tested on: von Hippel-Lindau disease tumor suppressor/Epidermal growth factor receptor (Homo sapiens), P00533+P40337 [UNDEFINED MUTATION]; experiment: Protac activity at VHL/EGFR exon 19 deletion mutant in human HCC827 cells assessed as induction of EGFR degradation at up to 1 uM treated 8 hrs post serum starvation measured after 16 hrs by Western blot analysis; format: cell-based; outline: as §2

COc1cc2ncnc(Nc3ccc(F)c(Cl)c3)c2cc1OCCCN1CCN(CCC(=O)NCCCCCCNc2cccc3c2C(=O)N(C2CCC(=O)NC2=O)C3=O)CC1 (configuration not stated)
Activity [1]: Active

COc1cc2ncnc(Nc3ccc(F)c(Cl)c3)c2cc1OCCCN1CCN(CCC(=O)NCCCCCCCCOc2cccc3c2C(=O)N(C2CCC(=O)N(C)C2=O)C3=O)CC1 (configuration not stated)
Activity [2]: Active
Activity [3]: inactive
Kd [4]: 4.3 nM
Activity (NCI-H3255 [5]): Active
Activity [6]: inactive
Activity [7]: Active
Activity [8]: Active
Kd [9]: 3 nM
Activity [10]: Active

COc1cc2ncnc(Nc3ccc(F)c(Cl)c3)c2cc1OCCCN1CCN(C(=O)CCCCCCCCCC(=O)N[C@H](C(=O)N2C[C@H](O)C[C@H]2C(=O)NCc2ccc(-c3scnc3C)cc2)C(C)(C)C)CC1
Activity [11]: Non-Toxic
DC50 [12]: 3.3 nM
Activity (HCC827 [13]): Active
Kd [4]: 12 nM
Activity [14]: Not Active
Activity (HCC827 [15]): Active
DC50 [16]: 5 nM
Activity (NCI-H3255 [5]): Active
Cmax [17]: 1000 nM
Cmax [18]: 5000 nM
Activity (HCC827 [19]): Active
Activity (NCI-H3255 [20]): Non-Toxic
Activity (HCC827 [21]): Active
Activity (HCC827 [22]): Non-Toxic
Activity (HCC827 [23]): Active
Activity (HCC827 [24]): Active
Activity [25]: Not Active
Activity (HCC827 [26]): Active
Kd [9]: 11 nM

COc1cc2ncnc(Nc3ccc(F)c(Cl)c3)c2cc1OCCCN1CCN(C(=O)CCCCCCCCCC(=O)N[C@H](C(=O)N2C[C@@H](O)C[C@@H]2C(=O)NCc2ccc(-c3scnc3C)cc2)C(C)(C)C)CC1
Kd [4]: 9 nM
Activity (NCI-H3255 [5]): Active
Kd [9]: 8.6 nM

COc1cc2ncnc(Nc3ccc(F)c(Cl)c3)c2cc1OCCCCCOCCOCCC(=O)N[C@H](C(=O)N1C[C@H](O)C[C@H]1C(=O)NCc1ccc(-c2scnc2C)cc1)C(C)(C)C
Activity [27]: Active
Activity [28]: Active
Activity [29]: Active
Activity (NCI-H3255 [5]): Active
Activity [30]: Active
Activity [31]: inactive
Activity [32]: Active
Activity [33]: Active
Activity [34]: inactive

COc1cc2ncnc(Nc3ccc(F)c(Cl)c3)c2cc1OCCCN1CCN(C(=O)CCOCCOCCOCCC(=O)N[C@H](C(=O)N2C[C@H](O)C[C@H]2C(=O)NCc2ccc(-c3scnc3C)cc2)C(C)(C)C)CC1
Activity [35]: inactive

COc1cc2ncnc(Nc3ccc(F)c(Cl)c3)c2cc1OCCCN1CCN(CCC(=O)NCCOCCNc2cccc3c2C(=O)N(C2CCC(=O)NC2=O)C3=O)CC1 (configuration not stated)
Activity [1]: Active

COc1cc2ncnc(Nc3ccc(F)c(Cl)c3)c2cc1OCCCN1CCN(C(=O)CCOCCC(=O)N[C@H](C(=O)N2C[C@H](O)C[C@H]2C(=O)NCc2ccc(-c3scnc3C)cc2)C(C)(C)C)CC1
Activity [35]: inactive

COc1cc2ncnc(Nc3ccc(F)c(Cl)c3)c2cc1OCCCN1CCOCC1
Activity (NCI-H3255 [5]): Active

COc1cc2ncnc(Nc3ccc(F)c(Cl)c3)c2cc1OCCCN1CCN(C(=O)CCOCCOCCOCCOCCOCCC(=O)N[C@H](C(=O)N2C[C@H](O)C[C@H]2C(=O)NCc2ccc(-c3scnc3C)cc2)C(C)(C)C)CC1
Activity [35]: inactive

COc1cc2ncnc(Nc3ccc(F)c(Cl)c3)c2cc1OCCCN1CCN(CCC(=O)NCCOCCOCCOCCOCCOCCNc2cccc3c2C(=O)N(C2CCC(=O)NC2=O)C3=O)CC1 (configuration not stated)
Activity [1]: Active
